From PubChem
Most compounds without a hit are left out; they make up all but 1.9% or so of the library.
Hck Nef HTS – human Hck-Nef kinase inhibition. P08631. Recombinant Hck-YEEI plus Nef, Z-Lyte FRET kinase assay. inhibition, % at 20 µM. 220,000 compounds, 0.68% hits;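 active means Hck-Nef kinase inhibition above about 50%, limit read from the data; inactive means inhibition below that limit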
Runt-CBFb FRET – Runt domain-CBFb interaction inhibition; inhibition, % at 20 µM; Q01196+Q13951; 220,000 compounds, 0.46% hits; Cerulean-Runt/Venus-CBFb FRET ratio 530/480, 1 h;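 active means inhibition over about 50% at 20 µM in the single-dose screen, limit read from the data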
Target sequence (Q01196 whole entry, looked up, the tested form may be a part): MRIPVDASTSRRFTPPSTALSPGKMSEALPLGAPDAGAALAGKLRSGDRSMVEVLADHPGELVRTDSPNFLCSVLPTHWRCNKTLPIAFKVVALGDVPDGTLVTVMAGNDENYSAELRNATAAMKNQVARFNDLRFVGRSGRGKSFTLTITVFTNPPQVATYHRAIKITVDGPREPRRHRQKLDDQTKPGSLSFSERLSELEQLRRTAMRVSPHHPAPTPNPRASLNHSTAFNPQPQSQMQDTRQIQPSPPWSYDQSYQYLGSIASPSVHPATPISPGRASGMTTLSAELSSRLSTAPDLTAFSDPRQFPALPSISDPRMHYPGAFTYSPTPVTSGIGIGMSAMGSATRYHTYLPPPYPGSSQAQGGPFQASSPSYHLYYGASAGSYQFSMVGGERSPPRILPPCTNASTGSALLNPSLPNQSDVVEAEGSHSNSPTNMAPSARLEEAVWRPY
Target sequence (Q13951 whole entry, looked up, the tested form may be a part): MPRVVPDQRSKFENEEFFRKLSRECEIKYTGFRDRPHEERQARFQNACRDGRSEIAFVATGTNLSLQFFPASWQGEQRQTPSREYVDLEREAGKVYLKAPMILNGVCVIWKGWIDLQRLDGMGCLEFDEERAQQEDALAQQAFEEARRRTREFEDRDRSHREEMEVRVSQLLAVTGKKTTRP
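Assay system: Cerulean-Runt domain / Medium: Tris 50 mM pH 7.5, KCl, K2SO4, 0.01% BSA / Timing: protein complex preformed 1 h, compound exposure 1 h, room temperature, dark / Measured by: FRET, excitation 422 nm, emission at 530 and 480 nm / Evaluation: loss of energy transfer signal / Control set: 5 µM unlabeled CBFb as full-inhibition high control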
Runt-SMMHC FRET – inhibitors of human RUNX1 Runt domain binding to CBFb-SMMHC | Q01196+Q13951 | Cerulean-Runt/Venus-CBFb-SMMHC FRET ratio 530/480, 1 h | inhibition, % at 20 µM | 220,000 compounds, 0.74% hits;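 active means mean inhibition across duplicate retests at 20 µM reaching about 50%, limit read from the data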;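 further: inhibitors lower the FRET ratio by blocking Runt binding to CBFb-SMMHC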
RanGTP-Imp inh – disruptors of Ran-importin-beta complex formation – biochemical, FRET, CFP-Ran, YFP-importin-beta, homogeneous, primary screen; cell-free CFP-Ran/YFP-importin-beta FRET ratio; inhibition, % (test concentration not listed); 300,000 compounds, 1.1% hits;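 active means more than half of the replicate wells show a fall in the fluorescence ratio signal beyond about 16%, limit read from the data, passing the limit was not always enough; inconclusive means exactly half of the replicate wells pass the set limit; inactive means fewer than half of replicates pass the limit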
Hck Nef conf – confirmation of Hck-Nef kinase inhibitors; calls only at 10 µM; shares compounds with Hck Nef HTS; Recombinant Hck-YEEI:Nef, Z-Lyte FRET kinase assay; 1,300 compounds, 28% hits;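 active means average inhibition of at least 50%, with Z-scores no higher than 3 in both the phospho-tyrosine peptide and fluorescence counterscreens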
Numbers stand for hits; i = inactive; ? = inconclusive; nt = not tested or not shown; + = active, no number.

SMILES	Hck Nef HTS	Runt-CBFb FRET	Runt-SMMHC FRET	RanGTP-Imp inh	Hck Nef conf
O=C(CCn1c(=O)[nH]c2ccsc2c1=O)NCc1ccc(F)cc1	i	i	i	i	nt
O=C(COC(=O)c1ccccc1SCC(=O)NC1CCS(=O)(=O)C1)NC1CCS(=O)(=O)C1 (stereo unspecified)	i	i	i	i	nt
O=C(O)CCNC(=O)/C(=C/C=C/c1ccccc1)NC(=O)c1ccccc1	i	i	i	i	nt
COc1ccc(C(=O)Nc2cccc(-c3cc4ccccc4oc3=O)c2)cc1[N+](=O)[O-]	96	i	i	nt	+
CCN1CCN(Cc2ccc(NC(=O)c3ccc(C)c(NC(=O)c4ccnnc4)c3)cc2C(F)(F)F)CC1	54.7	i	i	i	i
CCOC(=O)c1c(NC(=S)N2CCCCC2)sc2c1CCN(C(=O)OCC)C2	i	i	i	i	nt
CCOc1ccccc1NC(=O)Cn1c(=O)n(-c2ccc(OC)cc2OC)c(=O)c2c(C)c(C(=O)N(CC)CC)sc21	i	i	i	i	nt
CNc1nc(-c2cccs2)cc(C(F)(F)F)c1C#N	103.5	i	88.1	109.3	i
Cc1cccn2c(=O)c3cc(C(=O)NCc4ccco4)c(=N)n(CCOCCO)c3nc12	75	nt	nt	155	i
Cc1ccc(CN2C(=O)N/C(=C\c3ccc(-c4ccc(C(=O)O)cc4C)o3)C2=O)cc1	60.1	110.3	84.0	nt	i
CCn1c(SCc2nc(-c3ccccc3)no2)nnc1-c1ccco1	i	i	i	i	nt
CCOC(=O)c1ccc2ncc(C(=O)OCC)c(Nc3ccc(N4CCOCC4)cc3)c2c1	73	i	i	i	+
CC(C)Cn1nc(NC(=O)C(C)(C)C)c2cc3ccccc3nc21	i	i	i	i	nt
Cc1ccccc1CN1CCN(S(=O)(=O)c2ccc(F)cc2)CC1	i	i	i	i	nt
CCC(CC)c1nc(C(N)=O)c2[nH]c(=O)n(-c3ccc(OC)c(OC)c3)c2n1	nt	nt	nt	i	nt
O=C(Nc1ccc2nc(-c3ccco3)c(-c3ccco3)nc2c1)N1CCN(c2ccccn2)CC1	57	i	i	33	i
CCN(CC)c1ccc2c(Cl)cc(=O)oc2c1	66	i	i	74	nt
Cn1nnnc1SCC(=O)Nc1ccc(Oc2ccccc2)cc1	i	i	i	i	nt
CC(C)(C)NC(=O)C1Cc2ccccc2CN1C(=O)Nc1ccccc1Cl (stereo unspecified)	i	i	i	i	nt
Clc1cccc(Cl)c1CSc1nnc(CN2CCOCC2)n1-c1ccccc1	i	i	i	i	nt
CCC(=O)Oc1ccc2c(C)cc(=O)oc2c1C	54	i	i	i	i
COc1ccccc1N(C)S(=O)(=O)c1ccc(Cl)c(C(=O)Nc2cccc(C)n2)c1	nt	nt	nt	i	nt
O=c1c2ccccc2sn1-c1cc(S(=O)(=O)N2CCOCC2)ccc1N1CCOCC1	92.7	i	i	i	+
Cc1ccc(S(=O)(=O)N(C)C)cc1NC(=S)NCc1ccco1	113.0	nt	i	i	+
CCOc1cc(/C=C(/C#N)c2ccc(F)cc2)ccc1OCc1ccc(C(=O)O)o1	i	i	i	i	nt
SMILES	Hck Nef HTS	Runt-CBFb FRET	Runt-SMMHC FRET	RanGTP-Imp inh	Hck Nef conf
CC1SC(C)C(=O)N(CC(=O)NC2CCCCC2)C1=O (stereo unspecified)	i	i	i	nt	nt
O=C(Nc1cccc(-n2cnnn2)c1)c1ccc(OC(F)(F)F)cc1	nt	nt	nt	i	nt
CCN1CCN(Cc2ccc(NC(=O)c3ccc(C)c(NC(=O)c4ccc5n[nH]nc5c4)c3)cc2C(F)(F)F)CC1	75.7	i	i	i	+
O=c1[nH]c(-c2ccc3c(c2)OCO3)nc2c1sc(=S)n2-c1ccccc1	61	i	i	i	i
Cc1cc(Br)ccc1SCC(=O)OCC(=O)Nc1ncc(C(F)(F)F)cc1Cl	i	i	i	i	nt
COc1ccc(-c2cc(-c3ccco3)[nH]c(=O)c2C#N)cc1OC	53.4	i	i	i	i
COc1cc(C2C(C#N)=C(N)Oc3cc(C)n(CC4CCCO4)c(=O)c32)cc2c1OCO2 (stereo unspecified)	i	i	i	i	nt
O=C(Nc1cc(S(=O)(=O)N2CCOCC2)ccc1N1CCCC1)c1ccc2c(c1)S(=O)(=O)c1ccccc1C2=O	65	i	i	i	i
COc1cc(NCCC(=O)c2cccs2)c(OC)cc1Cl	i	i	i	i	nt
COc1ccc(NC(=O)/C(C#N)=C/c2cccnc2)c(OC)c1	nt	nt	nt	i	nt
Cc1cc(Cl)c2ccccc2n1	i	i	i	i	nt
CCN(CC)C(=O)Cc1c(O)c2ccccc2[nH]c1=O	55.8	i	i	i	+
Cc1cccc(NS(=O)(=O)c2ccc(C(=O)N3CCCC3)cc2)c1C	nt	nt	nt	i	nt
Cc1nn(CCc2nn[nH]n2)c2nc(-c3ccc(C4CCCCC4)cc3)cc(C(F)(F)F)c12	71	i	i	i	+
Cc1nn(CCC(=O)O)c2nc(-c3cccnc3)cc(C(F)(F)F)c12	i	i	i	i	nt
O=C(NC(=S)Nc1ccc(-c2nc3ncccc3o2)cc1)c1ccccc1F	52	i	i	i	i
COc1ccc2oc(/C=C/N(C)C)c(C(=O)c3ccc(Cl)cc3)c2c1	98.4	i	i	i	i
CC(C)n1cnc2c(Nc3ccc(C(=O)O)cc3)nc(Cl)nc21	53	i	i	i	i
COc1ccc(/C=c2\s/c(=C(/C#N)C(=O)NCc3ccco3)n(-c3ccccc3)c2=O)cc1	i	i	i	83	nt
N#CC1=C(N)SC(N)=C(C#N)C1c1ccc(C(F)(F)F)cc1	i	i	i	24	nt
Cn1nccc1C(=O)Nc1sc2c(c1C(N)=O)CCCC2	68	i	i	i	i
CCOC(=O)c1cc2c(=O)n3ccccc3nc2n(CCCOC)c1=NC(=O)c1cccnc1	i	133.3	87.6	46.0	nt
COc1ccc(CCNC(=O)CN2C(=O)COc3ccc(S(=O)(=O)N4CCOCC4)cc32)cc1OC	nt	nt	nt	i	nt
Cc1ccc(NC(=O)CN2C(=O)S/C(=C/c3ccc(O)c([N+](=O)[O-])c3)C2=O)cc1C	64	i	i	nt	+
CC(C)Oc1ccc(N2CC(C(=O)OCC(=O)NCc3ccccc3)CC2=O)cc1 (stereo unspecified)	i	nt	i	i	nt
SMILES	Hck Nef HTS	Runt-CBFb FRET	Runt-SMMHC FRET	RanGTP-Imp inh	Hck Nef conf
CC(=O)Nc1ccc(-c2csc(NC(=O)C3CC(=O)N(c4ccc5c(c4)OCCO5)C3)n2)cc1 (stereo unspecified)	51	i	i	i	i
CS(=O)(=O)N(CC(=O)N1CCN(Cc2ccccc2)CC1)c1cccc([N+](=O)[O-])c1	nt	nt	nt	i	nt
CCOC(=O)/C(C#N)=C1/C(=O)N(Cc2ccccc2)c2ccccc21	i	i	i	nt	nt
Nc1c(C(=O)N/N=C/c2ccccc2)cnn1-c1ccccc1	67.9	i	i	i	i
CNc1cc(CSc2ccc(Cl)cc2)nc(C)n1	i	i	i	i	nt
COc1ccccc1OCCOc1ccc(/C=C2/C(=N)N3OC(C)=CC3=NC2=O)cc1OC	89	i	i	i	+
COc1ccc(CCNc2ccc(C(CC(N)=O)NC(=O)Cc3ccc(Br)cc3)cc2[N+](=O)[O-])cc1 (stereo unspecified)	57.2	i	i	i	i
CNc1ccc(Br)cc(C(=O)/C=C/c2cccc(Cl)c2Cl)c1=O	51	i	i	nt	i
O=C1NC(=S)S/C1=C\C=C\c1ccc([N+](=O)[O-])o1	56.1	i	i	nt	+
